Measured values pooled from the literature.
Each line is one published result; the experiments were not run side by side.
Target: Aurora kinase C (AURKC, Homo sapiens, UniProt Q9UQB9)
One construct used (Q9UQB9 1-309): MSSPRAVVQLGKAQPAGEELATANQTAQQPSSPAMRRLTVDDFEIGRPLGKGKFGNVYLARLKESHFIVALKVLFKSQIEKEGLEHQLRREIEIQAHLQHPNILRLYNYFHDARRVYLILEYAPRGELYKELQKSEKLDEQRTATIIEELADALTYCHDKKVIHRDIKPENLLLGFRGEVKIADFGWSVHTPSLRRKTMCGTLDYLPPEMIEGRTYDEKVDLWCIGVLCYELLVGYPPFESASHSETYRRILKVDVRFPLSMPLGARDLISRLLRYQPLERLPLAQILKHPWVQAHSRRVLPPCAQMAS

`CC(C)(O)[C@H]1CC[C@H](Nc2ccc3ncc(-c4cccc(C(F)(F)F)c4)n3n2)CC1` gave a remaining activity of 88.5% (enzyme activity; inhibitor; 1 µM).
With `CN(C)C(=O)Cn1cc(-c2nc([C@@](C)(c3ccc(-c4cnc(N)nc4)cc3)C3CC3)no2)cn1` the remaining binding was 100% (cell-free assay; competition with immobilised ligand; 1 µM).
With `O=c1c2ccccc2[nH]c(=S)n1CCN1CCC(=C(c2ccc(F)cc2)c2ccc(F)cc2)CC1` the remaining activity was 99.4% (enzyme activity; inhibitor; 0.5 µM).
The remaining activity of `CC(C)(C)c1nc(-c2cccc(NS(=O)(=O)c3c(F)cccc3F)c2F)c(-c2ccnc(N)n2)s1` is reported as 92% (enzyme activity; inhibitor; radiometric; 1 µM).
With `Cc1sc(C(=O)NC2COC2)cc1-n1cc(NC(=O)Nc2c(F)cccc2Cl)cn1` the remaining activity was 104% (enzyme activity; inhibitor; 10 µM).
The remaining signal of `CS(=O)(=O)CCNCc1ccc(-c2ccc3ncnc(Nc4ccc(OCc5cccc(F)c5)c(Cl)c4)c3c2)o1` is reported as 90.9% (cell-free assay; 0.5 µM).
The inhibition of `COc1cc2nccc(Oc3ccc(NC(=O)c4c5n(n(-c6ccc(F)cc6)c4=O)CCCC5)cc3)c2cc1OC` is reported as 24% (enzyme activity; inhibitor; 0.1 µM).
With `CS(=O)(=O)NCC[C@H](NC(=O)c1cncc2c1cnn2-c1ccc(F)cc1)c1ccnc(S(C)(=O)=O)c1` the remaining binding was 92% (cell-free assay; competition with immobilised ligand; 1 µM).
`COc1cc(Cl)c(C(=O)N[C@@H](CN[C@H]2CC[C@@H](N)CC2)Cc2ccc(C#N)cc2)cc1-c1ccc(CN[C@H](C)c2ccc(C)cc2)o1` has a remaining activity of 94% (enzyme activity; inhibitor; 1 µM).
For `CC1=C(C#N)[C@@H](c2ccc3[nH]nc(C)c3c2)C(C#N)=C(c2ccc(Cl)cc2)N1`, the remaining binding was 100% (cell-free assay; competition with immobilised ligand; 1 µM).
`CNc1cccc2cc(C(=O)Nc3ccc(C(=O)O)cc3)c(=O)[nH]c12` has an inhibition of -7.3% (enzyme activity; inhibitor; 10 µM).
`O=c1cc(-c2cccc3c2Sc2ccccc2S3)oc(N2CCOCC2)c1` has a remaining activity of 84.9% (enzyme activity; inhibitor; 0.5 µM).
For `CCN(CC)c1ccc(C2=NNC(=O)CC2C)cc1[N+](=O)[O-]` (centres unmarked), the remaining activity was 122% (enzyme activity; inhibitor; 10 µM).
With `CC(=O)N1CCC(c2ccc(C(=O)NC3=NCCN3)cc2C(F)(F)F)CC1` the remaining binding was 100% (cell-free assay; competition with immobilised ligand; 1 µM).
With `Cc1ccc(NC(=O)c2ccc(C)c(C(F)(F)F)c2)cc1C#Cc1nn(C2CCC(O)CC2)c2ncnc(N)c12` (centres unmarked) the remaining signal was 101% (cell-free assay; 10 µM).
With `COc1cc2ncnc(Nc3ccc(Oc4ccccc4)c(C)c3C)c2cc1OC` the inhibition was 5% (enzyme activity; inhibitor; 1 µM).
The remaining binding of `CCC(=O)N[C@H]1CC[C@@H](C(=O)N(C)c2ccc(-c3nc4ccccc4o3)cc2)C1` is reported as 100% (cell-free assay; competition with immobilised ligand; 1 µM).
With `CNC(=O)c1cc(Oc2ccc(NC(=O)Nc3ccc(Cl)c(C(F)(F)F)c3)cc2)ccn1` the remaining signal was 106% (cell-free assay; 0.5 µM).
`O=C(NS(=O)(=O)c1ccc(NCC2CCOCC2)c([N+](=O)[O-])c1)c1ccc(N2CCN(Cc3ccc(C(F)(F)F)cc3-c3ccc(Cl)cc3)CC2)cc1Oc1cnc2[nH]ccc2c1` has a remaining binding of 97% (cell-free assay; competition with immobilised ligand; 1 µM).
With `Cc1cc(NC(=O)c2cccc3cc(-c4cccc5[nH]nc(N)c45)ccc23)ccc1F` the activity vs control was 83% (enzyme activity; inhibitor; 0.1 µM).
